Experimental data from PMC8511081 (European journal of medicinal chemistry, 2021).
“Also recorded” adds a separate entry of the source.

Key:
sGC [1] = molecular target: T1, sGC (Homo sapiens, UniProt Q02153); type: biochemical; details: 100 μM screening on Fe2+-sGC and Fe3+-sGC (Fig. 2)
T1 sequence (Q02153 1-619): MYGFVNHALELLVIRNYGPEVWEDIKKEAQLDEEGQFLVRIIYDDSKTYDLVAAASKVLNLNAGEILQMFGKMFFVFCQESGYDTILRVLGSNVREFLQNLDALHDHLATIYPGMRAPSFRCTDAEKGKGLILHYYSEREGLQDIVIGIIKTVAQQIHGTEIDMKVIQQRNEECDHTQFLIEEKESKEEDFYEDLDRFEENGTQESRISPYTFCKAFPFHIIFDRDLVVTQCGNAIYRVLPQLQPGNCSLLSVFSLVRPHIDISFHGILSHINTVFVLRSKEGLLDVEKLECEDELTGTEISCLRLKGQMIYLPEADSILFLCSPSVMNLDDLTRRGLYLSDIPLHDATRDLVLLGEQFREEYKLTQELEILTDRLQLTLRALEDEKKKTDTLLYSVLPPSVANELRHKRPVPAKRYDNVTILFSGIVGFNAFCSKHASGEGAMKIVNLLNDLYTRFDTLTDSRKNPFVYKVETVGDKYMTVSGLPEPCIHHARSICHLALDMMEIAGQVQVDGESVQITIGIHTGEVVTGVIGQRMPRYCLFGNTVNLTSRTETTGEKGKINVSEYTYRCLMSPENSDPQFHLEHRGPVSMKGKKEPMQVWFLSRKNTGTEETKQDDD
T1 sequence (Q02108 1-690 partner): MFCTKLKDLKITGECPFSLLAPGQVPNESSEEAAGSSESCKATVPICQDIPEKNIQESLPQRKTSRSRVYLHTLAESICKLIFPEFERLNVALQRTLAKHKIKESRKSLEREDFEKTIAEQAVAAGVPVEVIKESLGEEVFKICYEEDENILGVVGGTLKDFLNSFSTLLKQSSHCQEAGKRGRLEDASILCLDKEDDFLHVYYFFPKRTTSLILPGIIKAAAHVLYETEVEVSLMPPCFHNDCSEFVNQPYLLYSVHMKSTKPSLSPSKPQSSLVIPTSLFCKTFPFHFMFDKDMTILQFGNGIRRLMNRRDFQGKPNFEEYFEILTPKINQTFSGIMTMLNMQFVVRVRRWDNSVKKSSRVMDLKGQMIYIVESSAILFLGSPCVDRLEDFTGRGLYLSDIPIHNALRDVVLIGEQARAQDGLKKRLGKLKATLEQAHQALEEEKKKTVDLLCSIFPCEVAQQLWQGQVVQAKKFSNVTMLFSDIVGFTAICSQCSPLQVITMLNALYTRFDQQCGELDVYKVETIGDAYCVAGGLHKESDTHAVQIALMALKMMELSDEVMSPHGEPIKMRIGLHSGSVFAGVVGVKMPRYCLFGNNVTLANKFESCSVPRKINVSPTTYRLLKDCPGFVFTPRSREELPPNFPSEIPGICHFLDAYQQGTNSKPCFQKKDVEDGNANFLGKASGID
Summary of the method: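 Human α1/β1 sGC from Sf9 cells was purified on DEAE, Ni-agarose and gel filtration. The ferric form was made by adding 10 μM ODQ at pre-incubation. Then 15 min at 37 °C with 1 mM GTP/[α-32P]GTP; zinc carbonate stop; [32P]cGMP measured.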

[2] = molecular target: T2, human sGC with ferric heme (Fe3+-sGC) (Homo sapiens, UniProt Q02153); experiment: cGMP-forming activity of purified sGC with ferric heme; type: biochemical; details: for shape of the activation curve: dose-dependent activation of sGC with ferric heme, Fig. 3; for activation of Fe3+-sGC: 100 μM, Fig. 2B
T2 sequence (Q02153 1-619): T1 sequence (Q02153 1-619)
T2 sequence (Q02108 1-690 partner): T1 sequence (Q02108 1-690 partner)

[3] = molecular target: T3, human sGC with ferrous heme (Fe2+-sGC) (Homo sapiens, UniProt Q02153); experiment: cGMP-forming activity of purified sGC with ferrous heme; type: biochemical; details: 100 μM, Fig. 2A
T3 sequence (Q02153 1-619): T1 sequence (Q02153 1-619)
T3 sequence (Q02108 1-690 partner): T1 sequence (Q02108 1-690 partner)
Summary of the method: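 Ferrous-heme human α1/β1 sGC, expressed in Sf9 cells and purified through DEAE, Ni-agarose and Superdex 200. Reaction started at 37 °C with 1 mM GTP/[α-32P]GTP (~100000 cpm) for 15 min. Stopped by zinc carbonate precipitation; [32P]cGMP formed.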

sGC [4] = details: cited from earlier work

sGC activation (sGC [1]) | shape of the activation curve [2] | SMILES | activation of Fe3+-sGC [2] | further results
not conducive to sGC activation |  | Cc1ccc(C)c(OCC(=O)O)c1 [Compound 4a, 2-(2,5-dimethylphenoxy)acetic acid] |  | 
not conducive to sGC activation |  | Cc1ccc(C)c(OCCCC(=O)O)c1 [Compound 4b, 4-(2,5-dimethylphenoxy)butanoic acid] |  | 
activated both Fe^2+-sGC and Fe^3+-sGC | typical S-shaped pattern | Cc1ccc(C)c(OCCCCC(=O)O)c1 [Compound 4c, 5-(2,5-dimethylphenoxy)pentanoic acid] |  | 
activated both Fe^2+-sGC and Fe^3+-sGC | typical S-shaped pattern | Cc1ccc(C)c(OCCCCCC(=O)O)c1 [Compound 4d, 6-(2,5-dimethylphenoxy)hexanoic acid] | diminished | activation of Fe2+-sGC [3]: tolerated
activated both Fe^2+-sGC and Fe^3+-sGC | typical S-shaped pattern | Cc1ccc(C)c(NCCCC(C)(C)C(=O)O)c1 [Compound 7a, 5-((2,5-dimethylphenyl)amino)-2,2-dimethylpentanoic acid] |  | 
does not activate sGC |  | O=C(O)CCCCCOc1ccccc1 [Compound 8b, 6-phenoxyhexanoic acid] |  | 
 |  | Cc1ccc(C)c(N(CCCC(C)(C)C(=O)O)C(=O)CCC(=O)O)c1 [Compound 10d, 5-(3-carboxy-N-(2,5-dimethylphenyl)propanamido)-2,2-dimethylpentanoic acid] | weak, yet statistically significant activation | 
 |  | Cc1ccc(C)c(N(CCCC(C)(C)C(=O)O)C(=O)CCCC(=O)O)c1 [Compound 10e, 5-(4-carboxy-N-(2,5-dimethylphenyl)butanamido)-2,2-dimethylpentanoic acid] | weak, yet statistically significant activation | 
 |  | Cc1ccc(C)c(N(CCCC(C)(C)C(=O)O)C(=O)CCCCC(=O)O)c1 [Compound 10f, 6-((4-carboxy-4-methylpentyl)(2,5-dimethylphenyl)amino)-6-oxohexanoic acid] | weak, yet statistically significant activation | 
 |  | CCC(CCCOc1cc(C)ccc1C)C(=O)O (centres unmarked) [Compound 15a, 5-(2,5-dimethylphenoxy)-2-ethylpentanoic acid] | significantly hampered the activation | activation of Fe2+-sGC [3]: blocked the activation
activated both Fe^2+-sGC and Fe^3+-sGC | bell-shaped curve | CCCCCCC(CCCOc1cc(C)ccc1C)C(=O)O (centres unmarked) [Compound 15b, 2-(3-(2,5-dimethylphenoxy)propyl)octanoic acid] |  | 
 |  | O=C(O)CCCCN(CCc1ccccc1OCc1ccc(CCc2ccccc2)cc1)Cc1ccc(C(=O)O)cc1 [cinaciguat] |  | estimated EC50 (sGC [4]): low nanomolar range

SMILES | sGC activation (sGC [1]) | shape of the activation curve [2] | activation of Fe3+-sGC [2] | further results
Cc1ccc(C(C)C)c(OCCCC(C)(C)C(=O)O)c1 [Compound 7c, 5-(2-isopropyl-5-methylphenoxy)-2,2-dimethylpentanoic acid] | activated both Fe^2+-sGC and Fe^3+-sGC; also recorded: well tolerated | bell-shaped curve |  | 
Cc1ccc(C)c(N(CCCC(C)(C)C(=O)O)C(=O)CCCCC(=O)N(CCCC(C)(C)C(=O)O)c2cc(C)ccc2C)c1 [Compound 11, 5,5’-(adipoylbis((2,5-dimethylphenyl)azanediyl))bis(2,2-dimethyl-pentanoic acid)] | activated both Fe^2+-sGC and Fe^3+-sGC; also recorded: exhibited sGC activation | typical S-shaped pattern |  | 
